# Measured values: ChEMBL document CHEMBL4627334, “Design, synthesis and biological evaluation of 4-(pyridin-4-yloxy)benzamide derivatives bearing a 5-methylpyridazin-3(2H)-one fragment” (Bioorg Med Chem Lett, 2020)
# Active and inactive are the calls of the source. The rule behind the calls is not given here.
# Tests used:
# HeLa [1] = experiment: Antiproliferative activity against human HeLa cells assessed as reduction in cell viability after 72 hrs by MTT assay; type: functional, cell-based
# Method in brief: (§1)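 Cells grown in DMEM/1640 with 10% FBS, seeded at about 4×10^3 per well and held 24 h at 37 °C, 5% CO2. Compounds diluted in medium or DMSO were added for 72 h, then MTT ([…]) was added for 3.5 h at 37 °C. Formazan was dissolved in DMSO and read at 492 nm against 630 nm. Triplicate wells, three runs, IC50 calculated.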
# A549 [2] = experiment: Antiproliferative activity against human A549 cells assessed as reduction in cell viability after 72 hrs by MTT assay; type: functional, cell-based; conditions: A549, 72 h; method in brief: as §1
# MCF7 [3] = experiment: Antiproliferative activity against human MCF7 cells assessed as reduction in cell viability after 72 hrs by MTT assay; type: functional, cell-based; method in brief: as §1
# [4] = molecular target: Hepatocyte growth factor receptor (Homo sapiens, UniProt P08581); experiment: Inhibition of cMET (unknown origin) using FAM-labeled peptide as substrate pre-incubated for 5 to 10 mins followed by substrate addition and measured after 30 to 60 mins by mobility shift assay
# HeLa [5] = experiment: Antiproliferative activity against human HeLa cells assessed as inhibition of cell proliferation at 1.23 umol/L after 72 hrs by MTT assay relative to control; type: functional
# Method in brief: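 Cells were cultured in medium with 10% FBS and seeded near 4×10^3 per well, 24 h before dosing. MTT (5 µg/mL) was added for 3.5 h at 37 °C, formazan dissolved in DMSO, and absorbance read at 492/630 nm.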
# HeLa [6] = experiment: Induction of apoptosis in human HeLa cells assessed as increase in apoptotic bodies at 1 to 5 ug/L after 12 hrs by acridine orange staining based assay; type: functional, cell-based
# Method in brief: (§2)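 HeLa cells were treated at 1 and 5 µg/L for 12 h, then stained with acridine orange. Morphology was compared with untreated control cells, scoring cytoplasmic contraction, membrane swelling and apoptotic bodies.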
# HeLa [7] = experiment: Induction of apoptosis in human HeLa cells assessed as membrane swelling at 1 to 5 ug/L after 12 hrs by acridine orange staining based assay; type: functional, cell-based; method in brief: as §2
# HeLa [8] = experiment: Induction of apoptosis in human HeLa cells assessed as cytoplasmic contraction at 1 to 5 ug/L after 12 hrs by acridine orange staining based assay; type: functional, cell-based; method in brief: as §2
# HeLa [9] = experiment: Potency index, ratio of golvatinib IC50 to test compound IC50 for antiproliferative activity against human HeLa cells; type: functional
# A549 [10] = experiment: Potency index, ratio of golvatinib IC50 to test compound IC50 for antiproliferative activity against human A549 cells; type: functional
# HeLa [11] = experiment: Induction of apoptosis in human HeLa cells after 12 hrs by acridine orange staining based assay; type: functional, cell-based; method in brief: as §2
# MCF7 [12] = experiment: Potency index, ratio of golvatinib IC50 to test compound IC50 for antiproliferative activity against human MCF7 cells; type: functional
# [13] = Homo sapiens, HeLa, 72 h, read-out: IC50
# [14] = Homo sapiens, MCF7, 72 h, read-out: IC50
# Sequence of Hepatocyte growth factor receptor (P08581 whole entry): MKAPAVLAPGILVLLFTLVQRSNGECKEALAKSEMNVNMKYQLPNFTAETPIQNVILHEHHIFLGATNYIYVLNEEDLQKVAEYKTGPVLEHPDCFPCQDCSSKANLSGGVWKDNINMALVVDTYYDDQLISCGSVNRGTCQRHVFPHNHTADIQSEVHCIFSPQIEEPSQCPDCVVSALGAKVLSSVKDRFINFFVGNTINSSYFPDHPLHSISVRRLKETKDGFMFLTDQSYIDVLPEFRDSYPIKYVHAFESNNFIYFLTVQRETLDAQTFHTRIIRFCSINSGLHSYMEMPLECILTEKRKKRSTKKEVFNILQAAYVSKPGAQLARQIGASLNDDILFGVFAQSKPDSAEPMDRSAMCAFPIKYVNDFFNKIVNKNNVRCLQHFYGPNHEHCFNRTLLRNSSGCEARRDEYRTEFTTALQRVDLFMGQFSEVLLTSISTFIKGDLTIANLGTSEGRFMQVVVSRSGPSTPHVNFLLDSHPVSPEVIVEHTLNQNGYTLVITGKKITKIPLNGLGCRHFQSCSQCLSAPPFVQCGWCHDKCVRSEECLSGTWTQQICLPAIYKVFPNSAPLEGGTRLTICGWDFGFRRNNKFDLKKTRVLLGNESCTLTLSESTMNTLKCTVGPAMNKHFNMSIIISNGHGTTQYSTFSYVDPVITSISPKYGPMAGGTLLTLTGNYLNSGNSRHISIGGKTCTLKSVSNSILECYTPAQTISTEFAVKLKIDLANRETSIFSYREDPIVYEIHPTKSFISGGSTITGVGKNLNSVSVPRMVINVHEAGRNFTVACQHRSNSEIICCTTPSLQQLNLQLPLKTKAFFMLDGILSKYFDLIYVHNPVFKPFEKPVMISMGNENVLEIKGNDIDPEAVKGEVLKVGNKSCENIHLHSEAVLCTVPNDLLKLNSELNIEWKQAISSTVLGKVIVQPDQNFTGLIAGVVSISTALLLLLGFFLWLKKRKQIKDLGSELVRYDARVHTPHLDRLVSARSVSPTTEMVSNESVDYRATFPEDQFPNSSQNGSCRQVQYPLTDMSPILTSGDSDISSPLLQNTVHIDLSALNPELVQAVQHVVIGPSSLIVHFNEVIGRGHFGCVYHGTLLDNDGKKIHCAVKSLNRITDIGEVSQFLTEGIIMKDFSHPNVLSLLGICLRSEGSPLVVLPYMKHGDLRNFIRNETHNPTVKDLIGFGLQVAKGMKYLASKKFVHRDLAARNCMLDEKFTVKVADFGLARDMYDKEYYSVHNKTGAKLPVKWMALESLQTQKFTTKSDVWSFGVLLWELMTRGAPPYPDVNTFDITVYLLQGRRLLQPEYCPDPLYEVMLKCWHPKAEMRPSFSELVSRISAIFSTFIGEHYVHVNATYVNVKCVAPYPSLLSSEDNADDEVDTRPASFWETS
Structure (SMILES),IC50 (HeLa [1]; [13]) [µM],IC50 (A549 [2]) [µM],IC50 (MCF7 [3]; [14]) [µM],also measured
CCCNC(=O)c1cc(Oc2ccc(NC(=O)c3nn(-c4cccc(F)c4)c(=O)cc3C)cc2F)ccn1,6.66,7.02,13.3,
Cc1cc(=O)n(-c2ccc(Br)cc2F)nc1C(=O)Nc1ccc(Oc2ccnc(C(=O)NCCCN3CCOCC3)c2)cc1,4.25,6.83,8.23,IC50 [4]: > 10 µM
CCCNC(=O)c1cc(Oc2ccc(NC(=O)c3nn(-c4cccc(C(F)(F)F)c4)c(=O)cc3C)cc2F)ccn1,8,9.24,30,
CCCNC(=O)c1cc(Oc2ccc(NC(=O)c3nn(-c4ccccc4C)c(=O)cc3C)cc2F)ccn1,24.6,25.7,39.6,
CCCNC(=O)c1cc(Oc2ccc(NC(=O)c3nn(-c4ccc(Br)cc4F)c(=O)cc3C)cc2F)ccn1,53.5,235,,IC50 (MCF7 [3]; mcf7): Not Active
CNC(=O)c1cc(Oc2ccc(NC(=O)c3nn(-c4ccccc4Cl)c(=O)cc3C)cc2F)ccn1,9.87,11.8,136,
CCCNC(=O)c1cc(Oc2ccc(NC(=O)c3nn(-c4ccccc4OC(F)(F)F)c(=O)cc3C)cc2F)ccn1,3.69,4.22,7.42,
CCNC(=O)c1cc(Oc2ccc(NC(=O)c3nn(-c4ccccc4OC(F)(F)F)c(=O)cc3C)cc2)ccn1,3.99,5.28,15.5,
Cc1cc(=O)n(-c2ccccc2OC(F)(F)F)nc1C(=O)Nc1ccc(Oc2ccnc(C(=O)NCCCN3CCOCC3)c2)cc1,1.15,1.03,2.59,inhibition at 1.23 µM (HeLa [5]): > 50%; IC50 [4]: 0.807 µM; Activity (HeLa [6]): Active; Activity (HeLa [7]): Active; Activity (HeLa [8]): Active; Ratio IC50 (HeLa [9]): 2.6 - 6.95; Activity (HeLa [1]): Dose-dependent effect; Ratio IC50 (A549 [10]): 2.6 - 6.95; Activity (HeLa [11]): Dose-dependent effect; Ratio IC50 (MCF7 [12]): 2.6 - 6.95
CNC(=O)c1cc(Oc2ccc(NC(=O)c3nn(-c4cccc(C(F)(F)F)c4)c(=O)cc3C)cc2F)ccn1,11.8,10.2,45.8,
CN1CCN(C2CCN(C(=O)Nc3cc(Oc4ccc(NC(=O)C5(C(=O)Nc6ccc(F)cc6)CC5)c(F)c4)ccn3)CC2)CC1 [GOLVATINIB],4.14,6.89,20.6,inhibition at 1.23 µM (HeLa [5]): 20%
CCNC(=O)c1cc(Oc2ccc(NC(=O)c3nn(-c4ccc(Br)cc4F)c(=O)cc3C)cc2)ccn1,,34.5,35.1,IC50 (HeLa [1]; hela): Not Active
Cc1cc(=O)n(-c2cccc(C(F)(F)F)c2)nc1C(=O)Nc1ccc(Oc2ccnc(C(=O)NCCCN3CCOCC3)c2)cc1,1.65,2.5,5.21,IC50 [4]: > 10 µM
CNC(=O)c1cc(Oc2ccc(NC(=O)c3nn(-c4ccccc4)c(=O)cc3C)cc2F)ccn1,,40.8,,IC50 (HeLa [1]; hela): Not Active; IC50 (MCF7 [3]; mcf7): Not Active

# More lines, main results first:
IC50 (HeLa [1]; [13]) [µM],IC50 (A549 [2]) [µM],IC50 (MCF7 [3]; [14]) [µM],Structure (SMILES),also measured
6.87,7.41,18.9,CCNC(=O)c1cc(Oc2ccc(NC(=O)c3nn(-c4cccc(F)c4)c(=O)cc3C)cc2)ccn1,
885,722,,Cc1cc(=O)n(-c2cccc(C(F)(F)F)c2)nc1C(=O)Nc1ccc(Oc2ccnc(C(=O)NCCc3cccs3)c2)cc1,IC50 (MCF7 [3]; mcf7): Not Active
434,876,,Cc1cc(=O)n(-c2ccccc2OC(F)(F)F)nc1C(=O)Nc1ccc(Oc2ccnc(C(=O)NCCc3cccs3)c2)cc1,IC50 (MCF7 [3]; mcf7): Not Active
387,585,969,Cc1cc(=O)n(-c2ccc(Br)cc2F)nc1C(=O)Nc1ccc(Oc2ccnc(C(=O)NCCc3cccs3)c2)cc1,
27.3,34.8,44.3,CCNC(=O)c1cc(Oc2ccc(NC(=O)c3nn(-c4ccccc4C)c(=O)cc3C)cc2)ccn1,
1.92,2.94,3.57,Cc1ccc(-n2nc(C(=O)Nc3ccc(Oc4ccnc(C(=O)NCCCN5CCOCC5)c4)cc3)c(C)cc2=O)cc1,IC50 [4]: > 10 µM
14.2,18,34.6,CCCNC(=O)c1cc(Oc2ccc(NC(=O)c3nn(-c4ccc(C)cc4)c(=O)cc3C)cc2F)ccn1,
10.7,10,40.6,CCNC(=O)c1cc(Oc2ccc(NC(=O)c3nn(-c4cccc(C(F)(F)F)c4)c(=O)cc3C)cc2)ccn1,
660,965,,Cc1ccc(-n2nc(C(=O)Nc3ccc(Oc4ccnc(C(=O)NCCc5cccs5)c4)cc3)c(C)cc2=O)cc1,IC50 (MCF7 [3]; mcf7): Not Active
10.7,11.6,51.2,CCNC(=O)c1cc(Oc2ccc(NC(=O)c3nn(-c4ccc(C)cc4)c(=O)cc3C)cc2)ccn1,
